The list is not random: actives were taken first. Their share in the collection is about 1.8%.
APJ antag = antagonists of human apelin receptor APJ, primary screen, CHO-K1 cells, beta-arrestin complementation, luminescence; P35414; inhibition, % at 20 µM; 0.32% of 330,000 active;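 active = inhibition above about 40% at 20 µM, limit read from the data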;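 note: cells challenged with 10 nM apelin-13 agonist together with compound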
EBI2 antag = EBI2 receptor antagonists, beta-arrestin recruitment, primary screen, cell-based, luminescence, 7a,25-OHC stimulation, uHTS; 0.81% of 360,000 active; AID 651636, 2012; 7a,25-OHC stimulated; G-protein coupled receptor 183 (Homo sapiens), P32249; inhibition, % at 5 µM; in the data active = inhibition above about 38%;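 note: enzyme fragment complementation signal reports receptor beta-arrestin coupling in cells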
APJ ag = agonists of human apelin receptor APJ, primary screen, CHO-K1 cells, PathHunter beta-arrestin, luminescence. P35414. 0% DMSO wells, 100% apelin. activation, % at 20 µM. 0.11% of 330,000 active;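 active = activation more than six SD over the plate average, tested at 20 µM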
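Assay system: CHO-K1 APJ beta-arrestin complementation cell line / Compound: single test compound dose, 20 µM final, 1% DMSO / Times: overnight seeding, 90 min compound at 25 °C, 1 h detection / Technique: beta-gal luminescence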
CCR6 antag = CCR6 receptor antagonists, primary screen, cell-based, CHO-K1, luminescence, beta-arrestin, uHTS; AID 493098, 2011; 0.49% of 340,000 active; CHO-K1 CCR6 PathHunter beta-arrestin, CCL20-stimulated; inhibition, % at 20 µM;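 active = compounds whose inhibition of the agonist-driven luminescence signal at 20 µM reaches about 50%, limit read from the data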;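 note: cells stimulated with CCL20 at 14 nM final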
Target sequence (P51684 whole entry, looked up): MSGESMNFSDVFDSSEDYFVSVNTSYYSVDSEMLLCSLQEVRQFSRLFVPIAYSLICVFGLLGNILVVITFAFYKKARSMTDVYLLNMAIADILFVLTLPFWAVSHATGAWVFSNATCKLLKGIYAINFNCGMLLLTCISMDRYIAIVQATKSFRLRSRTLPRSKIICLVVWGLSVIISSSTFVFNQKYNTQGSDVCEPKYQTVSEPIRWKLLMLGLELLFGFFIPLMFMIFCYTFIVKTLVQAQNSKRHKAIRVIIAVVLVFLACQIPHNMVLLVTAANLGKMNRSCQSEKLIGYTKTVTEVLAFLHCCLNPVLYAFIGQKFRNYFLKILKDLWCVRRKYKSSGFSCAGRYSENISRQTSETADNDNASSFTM
B2AR ag = beta2AR agonists driving receptor internalization, primary screen, cell-based, FAP fluorogen, flow cytometry; Beta-2 adrenergic receptor (Homo sapiens), P07550; Am2.2-beta2AR cells; response, % (concentration not given with the values); 0.43% of 340,000 active; AID 504454, 2011;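 active = response above a set limit, near 3 SD of response in nonfluorescent compounds, cut at about 42% in these data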
CXCR6 block = CXCR6 receptor inhibitors, primary screen, cell-based, beta-arrestin, luminescence, CHO-K1 PathHunter, 1536-well; inhibition, % at 20 µM; C-X-C chemokine receptor type 6 (Homo sapiens), O00574; AID 602244, 2012; 0.36% of 360,000 active; in the data active = inhibition above about 34%, passing the limit was not always enough;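 note: antagonist mode with CXCL16 agonist at 10 nM final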
EBI2 conf = EBI2 antagonist hit retest, beta-arrestin, confirmation, cell-based, single concentration, luminescence, 7a,25-OHC stimulation | shares compounds with EBI2 antag | 7a,25-OHC antagonism | 29% of 2,400 active | inhibition, % at 5 µM;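 active = inhibition of at least 50%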
EBI2 ag = EBI2 agonist activity of antagonist hits, confirmation, counter-screen for EBI2 antagonist project, cell-based, single concentration, agonist mode, luminescence | EBI2-expressing cells, 60 min; 0% vehicle, 100% 7α,25-dihydroxycholesterol control | activation, % at 5 µM | shares compounds with EBI2 antag | 2,400 tested, under 10 active;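 active = activation of at least 50%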
bGal counter = E. coli beta-galactosidase enzyme inhibition, confirmation, counter-screen for EBI2 antagonist project, biochemical, luminescence, single concentration | AID 652176, 2013 | 1% of 2,400 active | inhibition, % at 5 µM | purified beta-galactosidase, luminescent Galacton Star, 15 min | shares compounds with EBI2 antag;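 active = replicate-average signal at least 3 plate SD below neutral wells, shown as high inhibition, flagging enzyme-inhibiting false positives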;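 note: higher means stronger loss of beta-gal luminescence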
Each line names hits and unclear results; the compound was inactive in the other large screens (follow-up assays come after a bar, where shown).

CC(=O)Nc1ccc(C=NNc2ccc(S(=O)(=O)Nc3ccccc3C(=O)O)cc2[N+](=O)[O-])cc1	none
CCOC(=O)N1CCN(C(=O)COc2cc(C)c(Cl)c(C)c2)CC1	EBI2 antag 83 | EBI2 conf 63 | EBI2 ag inactive | bGal counter inactive
COc1ccccc1NC(=O)Cn1c(CCC(=O)O)ccc1-c1ccccc1	none
CCOC(=O)c1cnn(-c2nc(-c3ccc(F)cc3)cs2)c1C(F)(F)F	EBI2 antag 52.6 | EBI2 conf 55.9 | EBI2 ag inactive | bGal counter inactive
COc1ccc(-c2cc(-c3ccc(Br)cc3)nc3ncnn23)cc1OC	EBI2 antag 60.0 | EBI2 conf inactive | EBI2 ag inactive | bGal counter inactive
O=C(COC(=O)c1ccc(F)cc1Cl)NC1CC1	none (no result: APJ antag, APJ ag, CCR6 antag, B2AR ag)
Cc1ccc2nc(-c3cccnc3)cc(C(=O)Nc3ccc(F)cc3C)c2c1	none
CCOc1ccc(NC(=O)c2cc3ccccc3cc2OC)cc1	EBI2 antag 54.3 | EBI2 conf inactive | EBI2 ag inactive | bGal counter inactive
O=C(CCCOc1ccccc1)N1CCN(S(=O)(=O)c2ccccc2)CC1	EBI2 antag 46.0 | EBI2 conf inactive | EBI2 ag inactive | bGal counter inactive
Cc1ccccc1Oc1nc2ccccn2c(=O)c1/C=C(\C#N)C(=O)Nc1c(C)n(C)n(-c2ccccc2)c1=O	none
FC(F)(F)c1ccc(Oc2ccc3cc(Br)ccc3c2)nc1	EBI2 antag 83.7 | EBI2 conf inactive | EBI2 ag inactive | bGal counter inactive
COc1ccc2nc3n(c(=O)c2c1)-c1cc2ccccc2cc1C(=O)NC3Cc1ccccc1 (centres undefined)	EBI2 antag 41.0 (no result: APJ antag, APJ ag, CCR6 antag, B2AR ag) | EBI2 conf inactive | EBI2 ag inactive | bGal counter inactive
Cc1cc(C)c2nc(SCC(=O)Nc3ccccc3N3CCOCC3)c(C#N)cc2c1	none
O=C(NCCCN1CCOCC1)C(=O)N/N=C/c1c2ccccc2cc2ccccc12	none
CCOC(=O)c1c(C)nc2sc(C(=O)Nc3ccc(OC)cc3)c(N)c2c1-c1ccc(OC)cc1	none
CCOc1cc(C)nc(N2CCC(C(=O)NCC3CCCO3)CC2)n1 (centres undefined)	none (no result: APJ antag, APJ ag)
COc1ccc(CC(=O)N2CCC(c3ccccc3)C2)cc1 (centres undefined)	EBI2 antag 48 | EBI2 conf inactive | EBI2 ag inactive | bGal counter inactive
COc1ccc(C2=NN(C(=O)CSc3nc(=O)n4cc(C)ccc4n3)C(c3ccc(C)cc3)C2)cc1 (centres undefined)	EBI2 antag 63.0 | EBI2 conf inactive | EBI2 ag inactive | bGal counter inactive
O=C(c1cc2ccccc2o1)N1CCN(CCOc2ccccc2)CC1	EBI2 antag 56 | EBI2 conf inactive | EBI2 ag inactive | bGal counter inactive
COc1ccc(NC(=O)CSc2nnnn2C2CC2)cc1S(=O)(=O)N1CCOCC1	none
Cc1ccc(CNC(=O)/C(C#N)=C/c2ccc(C)s2)cc1	EBI2 antag 50.8 | EBI2 conf inactive | EBI2 ag inactive | bGal counter inactive
Cc1cc(C)c(S(=O)(=O)N2CCN(C(=O)CCn3nc(C)c(C)c3C)CC2)c(C)c1	EBI2 antag 46.6 | EBI2 conf inactive | EBI2 ag inactive | bGal counter inactive
CC1(C(=O)Nc2cnc3ccccc3c2)CCN1C(=O)CC(c1ccccc1)c1ccccc1 (centres undefined)	EBI2 antag 75 (no result: APJ antag, APJ ag, CCR6 antag, B2AR ag) | EBI2 conf 55 | EBI2 ag inactive | bGal counter inactive
COc1ccc(/C=C2/SC(=S)N(NS(=O)(=O)c3ccccc3)C2=O)cc1	none
CCN(C(=O)CSc1nnc(-c2ccc(OC)cc2)n1C(C)C)C1CCS(=O)(=O)C1 (centres undefined)	none
CCc1nc2ccc(C(=O)Nc3cc(-c4ccccc4)ccc3OC)cn2c1N(C)Cc1ccc(OC)cc1	EBI2 antag 44.5 (no result: APJ antag, APJ ag, CCR6 antag, B2AR ag) | EBI2 conf inactive | EBI2 ag inactive | bGal counter inactive
CCN1CCN(C(=O)/C=C/c2ccc(C)cc2)CC1	EBI2 antag 95 | EBI2 conf 84 | EBI2 ag inactive | bGal counter inactive
O=C(c1nnsc1S(=O)(=O)c1ccc(Cl)cc1)N1CCOCC1	none
COc1ccccc1C(=O)NC(=O)COC(=O)c1nc(Cl)ccc1Cl	none
Cn1nc(Oc2ncc(C(F)(F)F)cc2Cl)cc1C(F)(F)F	EBI2 antag 66 | EBI2 conf inactive | EBI2 ag inactive | bGal counter inactive
O=C(NCCc1c[nH]c2ccccc12)C(=O)NCC(c1ccco1)N1CCN(c2ccc(F)cc2)CC1 (centres undefined)	EBI2 antag 41.0 | EBI2 conf inactive | EBI2 ag inactive | bGal counter inactive
O=[N+]([O-])c1ccc(N2CCCCC2)cc1NCCOc1ccccc1	EBI2 antag 44 | EBI2 conf inactive | EBI2 ag inactive | bGal counter inactive
O=C(OCc1cn([C@H]2C[C@H](c3ccc(Cl)cc3)N(C(=O)C3CCCCC3)C[C@@H]2O)nn1)c1ccccc1	none (no result: APJ antag, APJ ag, CCR6 antag, B2AR ag)
CN[C@H]1C[C@H]2c3[nH]c4ccc(-c5ccc(OC)cc5)cc4c3CCN2C(=O)[C@H]1[C@H](C)O	none (no result: APJ antag, APJ ag, CCR6 antag, B2AR ag)
O=C(CCc1ccncc1)N1CCCC(Nc2ccc(F)c(F)c2)C1 (centres undefined)	none
CCOc1cc(OCC)c(C(C)=O)cc1OCC	none
CC1(C(=O)NCCC#N)CCN1C(=O)CC(c1ccccc1)c1ccccc1 (centres undefined)	none (no result: APJ antag, APJ ag, CCR6 antag, B2AR ag)
N#CC1=C(N)C(C#N)(C#N)[C@H](c2cccnc2)[C@H]2CN(C(=O)OCc3ccccc3)CC=C12	none
COC(=O)CCC[C@H]1CC2(C[C@H](CCCO[Si](C)(C)C(C)(C)C)N1C(=O)OC(C)(C)C)OCCO2	none
CCOC(=O)c1ccc(-n2cnc(-c3ccc([N+](=O)[O-])cc3)c2)cc1	EBI2 antag 50 (no result: APJ antag, APJ ag, CCR6 antag, B2AR ag) | EBI2 conf inactive | EBI2 ag inactive | bGal counter inactive
COc1ccc(/C=C/C(=O)NC(=S)Nc2cc3oc4ccccc4c3cc2OC)cc1	EBI2 antag 65 | EBI2 conf inactive | EBI2 ag inactive | bGal counter inactive
O=C1NC[C@H](Cc2ccccc2)N(C[C@H]2CCCN2C[C@H](Cc2ccccc2)N2C[C@H](Cc3ccc(O)cc3)N(CCc3ccccc3)C(=O)C2=O)C1=O	none (no result: APJ antag, APJ ag)
